Data on 15 compounds can be found in article PMC8792325 (Bioorganic & medicinal chemistry letters, 2021).

Data set [1] has as its system HBV replication in HepDES19 cells. As to the kind of experiment: Mapping of the HBV replication step inhibited, in HepDES19 cells. It is filed as cell-based, Hepatitis B virus. The settings on record: HepDES19, 6 days, ETV 1 μM, Bay 41–4109 2 μM; for encapsidated pgRNA / capsids: ENAN-34017 5 μM, 61 5 μM; for encapsidated pgRNA: Northern blot; for capsids: particle gel assay; for intracellular core protein level: Western blot. Put shortly:
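HepDES19 cells were kept with tetracycline to block pgRNA transcription (negative control) or without it to induce pgRNA and HBV DNA replication. From 24 h after tet removal, cells got DMSO, test compound (5 μM) or a type II CpAM reference (5 μM) for 6 days. Intracellular core protein was detected by Western blot with an antibody to Cp C-terminal 14 residues; β-actin was the loading control.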

Data set [2] in a line: Metabolic stability in mouse liver microsomes. It is filed as in vitro ADME. The settings on record: Half-life T1/2, mouse liver microsomes.
Data set [3] relates to HBV replication. The settings on record: human hepatoma cell line HepDES19; cited from earlier work.
The subject of data set [4] is HBV replication. The settings on record: immortalized mouse hepatocyte line AML12HBV10; cited from earlier work.
Data set [5] deals with HBV replication. As to the kind of experiment: Anti-HBV activity, dot blot hybridization assay in AML12HBV10 cells. It is filed as cell-based, Hepatitis B virus.
For another data set, the system named is CYP enzymes. The experiment in a line: in vitro. It is filed as in vitro ADME. The settings on record: human, 10 μM.
The subject of data set [6] is CYP enzymes (one unnamed isoform of a panel of 9). As to the kind of experiment: in vitro. It is filed as in vitro ADME.
Data set [7] in a line: Mouse PK study, IV and PO. The settings on record: in vivo, 3 mg/kg. More on the design: species or system mice.

With `COC(=O)C1=C(C)NC(c2ncc(F)cc2F)=N[C@H]1c1ccc(F)cc1Cl` [Bay 41–4109], in data set [1], the “encapsidated pgRNA” value is listed as “prevented”, the capsids entry is listed as “completely abolished capsid formation” and the “intracellular core protein level” value is “induced the degradation of core protein”.

Consider `O=C(Nc1ccc(F)c(Cl)c1)c1cccc2c1OCCO2` [Compound 10], for which, in data set [2], the half-life is under 10 min. Moreover, the “EC50 in HepDES19” value in the data set on HBV replication [3] is listed as “sub-micromolar”. Also, the “EC50 in AML12HBV10” value in the data set with HBV replication [4] is reported as “sub-micromolar”.

On to `O=C(Nc1ccc(N2CCOCC2)c(Cl)c1)c1cccc2c1OCCO2` [Compound 17], for which the “anti-HBV activity (in words)” value with HBV replication [5] is listed as “loss of anti-HBV activity”.

Take `O=C(Nc1ccc(O)c(Cl)c1)c1cccc2c1OCCO2` [Compound 20]: the “anti-HBV activity (in words)” value in the data set on HBV replication [5] is recorded as “not active”.

Regarding `O=C(NC1CC(F)(F)C1)c1cccc2c1OCCO2` [Compound 21], the “anti-HBV activity (in words)” value in the data set on HBV replication [5] is listed as “lost activity”.

Consider `O=C(Nc1cc(F)c(F)c(F)c1)c1cccc2c1OCCO2` [Compound 29], for which the “anti-HBV activity (in words)” value in the data set with HBV replication [5] is listed as “submicromolar”.

Turning to `O=C(Nc1ccc(F)c(Cl)c1)c1cccc2c1OCCC2` [Compound 33], the “activity loss compared to 10” value with HBV replication [5] was “about 4 fold”.

On to `O=C(Nc1ccc(F)c(Cl)c1)c1cccc2nccnc12` [Compound 34], for which the “activity loss compared to 10” value in the data set with HBV replication [5] is recorded as over 10 fold.

With `O=C(Nc1ccc(F)c(Cl)c1)c1cccc2c1OC(F)(F)O2` [Compound 37], the “potency increase compared to 10” value with HBV replication [5] is 2 fold.

Take `O=C1CCN(C(=O)Nc2ccc(F)c(Cl)c2)C2CCCCC12` (stereo not drawn) [Compound 61, cis-N-(3-chloro-4-fluorophenyl)-4-oxooctahydroquinoline-1(2H)-carboxamide]: the “CYP (#/9 of isoforms, > 50% of inhibition at 10 μM)” value in the data set on CYP enzymes came out at 1. Also, in data set [6], the IC50 was under 10 µM. Also, the clearance in data set [7] is 25.5 mL/min/kg. Moreover, in data set [1], the “encapsidated pgRNA” value is listed as “reduced the amounts of encapsidated pgRNA” and the capsids result is “induced the accumulation of capsids with faster electrophoresis mobility”.

With `Cc1cc(NC(=O)N2CCC(=O)[C@H]3CCCC[C@H]32)ccc1F` [Compound 70], in the data set with HBV replication [5], the “anti-HBV activity (in words)” value is given as “submicromolar”.

On to `O=C1CCN(C(=O)Nc2ccc(F)c(C(F)F)c2)[C@@H]2CCCC[C@H]12` [Compound 71], for which the “anti-HBV activity (in words)” value with HBV replication [5] is reported as “submicromolar”.

For the compound `O=C1CCN(C(=O)Nc2cccc(Cl)c2)[C@@H]2CCCC[C@H]12` [Compound 74], in the data set on HBV replication [5], the “anti-HBV activity (in words)” value is recorded as “submicromolar”.

In the case of `C[C@@H](NS(=O)(=O)c1ccc(F)c(C(=O)Nc2ccc(F)c(F)c2)c1)C1CC1` [ENAN-34017], in data set [1], the “encapsidated pgRNA” value is listed as “reduced the amounts of encapsidated pgRNA” and the capsids result is “induced the accumulation of capsids with faster electrophoresis mobility”.

In the case of `C=C1[C@H](CO)[C@@H](O)C[C@@H]1n1cnc2c(=O)[nH]c(N)nc21.O` [Entecavir], in data set [1], the “encapsidated pgRNA” value was “accumulation of encapsidated pgRNA”, the capsids result was “did not alter” and the “intracellular core protein level” value was “did not alter”.
